Screening results (PubChem BioAssay)
The list is not random: actives were taken first. Their share in the collection is about 1.9%.
beta cell repl – inducers of MIN6 beta-cell proliferation, primary screen, ATP luminescence, uHTS. hit rate 0.29% among 330,000. proliferation, % at 10 µM. MIN6 cells proliferation, ATPlite luminescence, 48 h; cells starved in 0.2% serum; 100% = growth in 10% serum;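 active = compounds whose signal lies at least 3.5 SD above the mean of all wells on their plate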;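 note: 0% = DMSO-treated cells in low-serum medium and 100% = 10% serum control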
Yeast superoxide – reduction of superoxide in aged yeast, primary screen, HTS; S. cerevisiae aged cells, superoxide DHE fluorescence; hits give low values; superoxide response (% of plate mean), % at 10 µM; hit rate 0.18% among 330,000; AID 2690, 2010;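 active = superoxide response under a set limit, about three screen SD below normal, cut at about 65% in these data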;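 note: yeast aged for seven days with compound at 30 °C before DHE staining; 100% = average MFI of all compound-treated wells on the plate with controls excluded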
T cell modulator – modulators of CD8 T cell-vesicle binding, primary screen, mouse 2C CD8+ T cells, flow cytometry | 2C CD8+ T cell-vesicle binding; hits give low values | hit rate 0.068% among 330,000 | response (vesicle binding), % at 7 µM;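 active = response, share of CD8 T cells binding vesicles, and their 90th percentile fluorescence all below set limits, cut at about 80% in these data, passing the limit was not always enough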;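 note: values below 100% mean blocked vesicle binding to the CD8+ T cells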
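Test system: purified 2C TCR transgenic mouse naive CD8+ T cells. Probe or stimulus: QL9-peptide-loaded Drosophila micro-vesicles bearing Ld, ICAM-1 and B7-1. Incubation: binding step 1.5 h, 37 °C, antibody labelling 20 min, ice. Measured by: flow cytometry of vesicle-bound cells.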
V-ATPase pHluor – regulators of yeast V-ATPase proton pumping, primary screen, pHLuorin cytosolic pH fluorescence. S. cerevisiae. hit rate 0.37% among 350,000. response, % at 10 µM; in the data active = response mostly above about 7.3%, no sharp cut-off; inactive = mostly below about 5.4%; note: actives read high
KLK7 zymogen act – proKLK7 zymogen activators, primary screen, biochemical, fluorescence intensity. activation, % at 7 µM. Kallikrein-7 (Homo sapiens), P49862. purified proKLK7, EDANS-DABCYL substrate fluorescence; 100% is mature enzyme control, 0% vehicle. AID 652039, 2013. hit rate 0.9% among 370,000;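 active = activation above the mean of all tested compounds plus 3 SD, computed per campaign excluding outliers beyond control limits, cut at about 13% in these data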
Target sequence (P49862 whole entry, looked up): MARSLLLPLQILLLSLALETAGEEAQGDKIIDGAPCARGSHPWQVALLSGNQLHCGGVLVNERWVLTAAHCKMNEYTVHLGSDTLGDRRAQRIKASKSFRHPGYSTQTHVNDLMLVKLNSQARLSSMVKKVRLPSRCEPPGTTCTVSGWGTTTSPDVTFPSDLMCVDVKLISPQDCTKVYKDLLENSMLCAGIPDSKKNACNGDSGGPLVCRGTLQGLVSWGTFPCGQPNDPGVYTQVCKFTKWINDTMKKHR
Rce1 inhib – yeast Rce1p protease inhibitors, primary screen, biochemical, fluorescence, cell-free homogeneous. CAAX prenyl protease 2 (Saccharomyces cerevisiae (strain ATCC 204508 / S288c)), Q03530. yeast membranes, quenched prenylated peptide cleavage fluorescence. calls only. hit rate 0.27% among 290,000. AID 2563, 2010;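 active = fall in fluorescence gain of 50% or more versus controls, with final raw signal at or below 3038400; inconclusive = same 50% fall but final raw signal above 3038400; inactive = fall in fluorescence gain under 50%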;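 note: plate controls were neutral control wells for no effect and wells lacking membranes for full effect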
Target sequence (Q03530 whole entry, looked up): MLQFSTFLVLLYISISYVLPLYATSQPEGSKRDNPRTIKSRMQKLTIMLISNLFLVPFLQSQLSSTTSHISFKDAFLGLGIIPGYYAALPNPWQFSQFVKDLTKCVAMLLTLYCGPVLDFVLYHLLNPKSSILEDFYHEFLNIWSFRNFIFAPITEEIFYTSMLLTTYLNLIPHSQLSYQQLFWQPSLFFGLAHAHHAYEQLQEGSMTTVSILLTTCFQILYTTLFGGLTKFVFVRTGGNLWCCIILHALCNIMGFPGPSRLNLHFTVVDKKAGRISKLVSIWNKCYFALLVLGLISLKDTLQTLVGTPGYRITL
proKLK7 act conf – proKLK7 zymogen activators, confirmation, biochemical, fluorescence intensity, triplicate; shares compounds with KLK7 zymogen act; purified proKLK7, EDANS-DABCYL substrate fluorescence; scaled: vehicle 0, mature enzyme 100; activation, % at 7 µM; hit rate 68% among 3,200; AID 686949, 2013;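 active = activation, as change over the incubation, above the mean of all tested compounds plus 3 SD, cut at about 13% in these data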
EDANS interfere – EDANS-DABCYL substrate optical interference, artefact control for kallikrein-7 zymogen activator project, biochemical, fluorescence intensity, high throughput. hit rate 80% among 3,200. no enzyme, 4 h; solvent 0%, active enzyme control 100%. shares compounds with KLK7 zymogen act. AID 686952, 2013. activation, % at 7 µM;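 active = activation above the all-compound mean plus 3 SD, ignoring values outside control-based bounds, cut at about 4.8% in these data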;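 note: value is the 4 h activation minus the activation read at time zero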
EDANS interf – EDANS fluorescence interference in dose response, no enzyme; shares compounds with KLK7 zymogen act; EDANS-DABCYL peptide fluorescence interference; EC50, µM; hit rate 20% among 250; AID 720493;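 active = compounds that raise the fluorescence signal in this interference counterscreen, with EC50 at or below 10 µM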;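 note: intact quenched peptide substrate alone read at 355 nm excitation and 520 nm emission; signal is fluorescence gain from T0 to T4 after four hours at room temperature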
The depositor's hits bear a star; i = inactive; ? = inconclusive; nt = no result shown.

SMILES	beta cell repl	Yeast superoxide	T cell modulator	V-ATPase pHluor	KLK7 zymogen act	Rce1 inhib	proKLK7 act conf	EDANS interfere	others
CC1CN(C2CCN(S(=O)(=O)c3ccccc3)CC2)CC(C)O1 (stereo unspecified)	-1.0	99.8	416.8	8.7	-0.1	i	nt	nt
C=CCOC(=O)C1=C(C)NC(SCC(=O)NC(=O)OCC)=C(C#N)C1c1cccnc1 (stereo unspecified)	-1.4	100.9	481.8	2.5	20.1*	i	26.5*	16.7*	EDANS interf=4.44*
CC[C@H]1C=C[C@@H](C(C(=O)OC)C(=O)OC)CN1C(C)=O	nt	nt	nt	1.1	-0.7	nt	nt	nt
Cc1cc(-c2nnc(SCC(=O)Nc3ccc(C(F)(F)F)cc3)n2C)no1	-2.0	113.4	i	1.4	0.0	i	nt	nt
O=[N+]([O-])c1ccc(Cl)c(S(=O)(=O)Nc2cccc(S(=O)(=O)NC3=NCCC3)c2)c1	-4.1	104.0	372.1	-0.2	-0.2	nt	nt	nt
Cc1sc(-c2ccncc2)nc1OC(=O)c1ccc(F)cc1F	-4.1	102.0	133.6	-1.9	13.6*	i	12.8*	10.6*	EDANS interf=i
COC(=O)[C@]12C[C@H](CC(=O)N3CCN(C(=O)C4CC4)CC3)C(=O)N(Cc3ccco3)C1=C[C@H](C(C)(C)C)O[C@@H]2C	nt	nt	nt	nt	0.3	nt	nt	nt
CCC(NC(=O)CCc1c(C)c2cc3c(C)c(C)oc3cc2oc1=O)C(=O)N[C@@H](Cc1ccccc1)C(=O)O (stereo partly specified)	-0.8	91.4	285.2	-0.6	14.0*	i	13.3*	8.7*	EDANS interf=>69.5
CCN(CC)CCN1C(=O)c2ccccc2NC1c1cccc(F)c1 (stereo unspecified)	-2.6	88.9	329.4	4.5	71.5*	i	34.8*	33.4*
CC(=C1SC(=S)NC1=O)c1ccc(Cl)c(O)c1	nt	nt	nt	nt	0.4	nt	nt	nt
CCn1cc(C2C(C(=O)Nc3ccc(Br)cn3)=C(C)NC3=C2C(=O)CCC3)c(C)n1 (stereo unspecified)	-1.0	99.8	185.6	1.4	15.5*	i	17.4*	17.1*
O=C(CCN1C(=O)[C@@H]2Cc3ccccc3CN2C1=O)Nc1cccc(F)c1	-1.7	84.1	332.7	-1.0	-0.6	i	nt	nt
CN(C)c1cccc2c1c(NC(=O)c1ccc(F)cc1)nn2C	-3.0	93.7	844.1	-2.8	0.1	i	nt	nt
C=CCN(CC#Cc1ccccc1)CC1CC1	nt	nt	nt	nt	-0.4	nt	nt	nt
CCCCn1c(N)c(N(CC(C)C)C(=O)c2ccc3c(c2)NC(=O)C(C)S3)c(=O)[nH]c1=O (stereo unspecified)	2.1	106.3	374.1	0.9	-0.2	i	nt	nt
COC(=O)Cc1c(C)c2ccc(OC(=O)c3ccccc3)cc2oc1=O	-0.2	107.0	341.9	20.2*	422.5*	i	631.5*	511.5*
CCCN1CCN(C(=O)c2cc3c(s2)-c2ccccc2OC3)CC1	-4.3	88.5	257.5	-0.1	66.5*	i	-93.9	83.7*
Cc1c(Cl)cnc(NC(=O)COC(=O)c2ccncc2)c1Cl	-2.1	95.8	67.3	5.9	0.4	nt	nt	nt
COc1ccc(OC)c2c(N3CC(C)OC(C)C3)cc(C(F)(F)F)nc12 (stereo unspecified)	-2.9	100.6	669.4	-2.5	14.6*	i	13.4*	12.1*
CCCn1c(=N)c(C(=O)NC2CCCC2)cc2c(=O)n3cccc(C)c3nc21	0.7	98.5	216.6	-0.5	132.9*	i	-16.8	-41.4
CCN(CC)C(=O)[C@H]1C[C@H](CC(=O)NCCc2ccccn2)C(=O)N2CCc3c([nH]c4cc(-c5ccco5)ccc34)[C@]12C	nt	93.2	nt	0.3	147.2*	nt	64.4*	78.9*
COc1ccc(-c2cn3nc(SCC(=O)NCC4CCCO4)ccc3n2)cc1 (stereo unspecified)	-3.3	106.0	360.4	3.1	95.2*	i	52.0*	69.5*
Cc1onc(-c2ccccc2Cl)c1C(=O)Nc1ccccc1C(N)=O	-3.7	100.7	144.8	-3.4	-0.4	i	nt	nt
Cc1oc2c(CN3CCCC(C)C3)c(O)ccc2c(=O)c1-c1ccccc1 (stereo unspecified)	-2.4	95.0	597.0	-0.1	32.9*	i	23.3*	23.1*
CN1C=CC2=C(C#N)C(N)C(C#N)(C#N)C(c3ccccc3)C2C1 (stereo unspecified)	-1.5	95.3	940.1	-0.7	25.4*	i	33.1*	35.2*
SMILES	beta cell repl	Yeast superoxide	T cell modulator	V-ATPase pHluor	KLK7 zymogen act	Rce1 inhib	proKLK7 act conf	EDANS interfere	others
Cc1ccc(C)c(NC(=O)C2CCCN2S(=O)(=O)c2cccc3cccnc23)c1 (stereo unspecified)	nt	nt	nt	nt	-0.2	nt	nt	nt
FC(F)(F)c1ccc(-n2cnc3ccccc32)nc1	-1.9	101.7	158.3	3.9	-0.1	i	nt	nt
Cc1cc(C)c2nc(N3C(=O)C(O)=C(C(=O)c4ccco4)C3c3cccc(O)c3)sc2c1 (stereo unspecified)	-5.4	134.0	521.3	-0.9	14.5*	nt	20.1*	22.1*
CCOC(=O)C1CCN(C(=O)Nc2ccc3snnc3c2)CC1	-1.5	107.1	196.1	5.4	-0.2	i	nt	nt
CCOC(=O)C1(CC2CCCCO2)CCN(S(=O)(=O)c2ccsc2)CC1 (stereo unspecified)	-4.5	84.1	489.8	-3.7	0.2	i	nt	nt
CCOC(=O)c1cc2c(=O)n3ccccc3nc2n(CC2CCCO2)c1=NC(C)=O (stereo unspecified)	-1.1	122.0	281.3	-6.3	80.2*	nt	64.1*	67.5*
Clc1ccc2nc(N3CCNCC3)nc(-c3ccccc3)c2c1	-6.1	94.6	380.6	-5.9	16.1*	i	-5.9	-9.1
COC(=O)c1ccc(C(=O)OC)c(NC(=O)C2CCCO2)c1 (stereo unspecified)	0.9	103.8	358.8	2.2	1.5	i	nt	nt
COc1ccc(-c2cc3ccccc3c(=O)o2)cc1	nt	nt	nt	nt	21.0*	nt	-28.5	-29.5
